The values that follow come from ChEMBL document CHEMBL3526116, “Toxicological evaluation of acyl glucuronides of nonsteroidal anti-inflammatory drugs using human embryonic kidney 293 cells stably expressing human UDP-glucuronosyltransferase and human hepatocytes” (Drug Metab Dispos, 2011).

A value given as a limit tells only on which side of the number the result lay.

Data set [1] concerns HEK293. Nature of the data set: Cytotoxicity against HEK293 cells expressing UGT assessed as LDH leakage at 1 mM after 6 to 24 hrs by spectrophotometric analysis relative to total cell LDH level. In kind it is ADME, cell-based. The note with it: human, hek293, 1000 µM. An outline of the steps: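 Stable UGT-expressing or mock HEK293 lines in DMEM with 0.5% FBS, 2 x 10^4 cells/well, drug for 6, 12 or 24 h. LDH released into medium read at 490 nm (690 nm reference); percentage calculated against maximum release from control cells lysed with 1% Triton X-100.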
(In general: Release of lactate dehydrogenase indicates damage to the cell membrane.)

Data set [2] concerns HEK293. The experiment in a line: Cytotoxicity against HEK293 cells expressing UGT1A3 assessed as decrease in cell viability by measuring intracellular ATP content at 1 mM by CellTiter-Glo luminescent assay. Type of data set: ADME, cell-based. The note with it: human, hek293, 1000 µM; TDE = time-dependent effect. In outline:
(§1)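 UGT1A3 or UGT1A4 stable HEK293 cells, 2 x 10^4 cells/well in 0.1 mL DMEM with 0.5% FBS, drug for 6, 12 or 24 h. Viability from intracellular ATP via CellTiter-Glo luminescence, expressed as percent of control cells. Mean ± SD of triplicates.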

Data set [3] deals with HEK293. The experiment in a line: Cytotoxicity against HEK293 cells expressing UGT assessed as decrease in cell viability at 1 mM measured up to 72 hrs by MTT assay. Type of data set: ADME, cell-based. As to conditions: human, hek293, 72 h, 1000 µM. An outline of the steps: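 Mock and UGT1A3/UGT1A4 stable HEK293 cells given drug for up to 72 h; viability measured by WST-8-based MTT assay.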

Data set [4] has as its target T1, UDP-glucuronosyltransferase 1A4 (Homo sapiens, UniProt P22310).
T1 sequence (P22310 whole entry): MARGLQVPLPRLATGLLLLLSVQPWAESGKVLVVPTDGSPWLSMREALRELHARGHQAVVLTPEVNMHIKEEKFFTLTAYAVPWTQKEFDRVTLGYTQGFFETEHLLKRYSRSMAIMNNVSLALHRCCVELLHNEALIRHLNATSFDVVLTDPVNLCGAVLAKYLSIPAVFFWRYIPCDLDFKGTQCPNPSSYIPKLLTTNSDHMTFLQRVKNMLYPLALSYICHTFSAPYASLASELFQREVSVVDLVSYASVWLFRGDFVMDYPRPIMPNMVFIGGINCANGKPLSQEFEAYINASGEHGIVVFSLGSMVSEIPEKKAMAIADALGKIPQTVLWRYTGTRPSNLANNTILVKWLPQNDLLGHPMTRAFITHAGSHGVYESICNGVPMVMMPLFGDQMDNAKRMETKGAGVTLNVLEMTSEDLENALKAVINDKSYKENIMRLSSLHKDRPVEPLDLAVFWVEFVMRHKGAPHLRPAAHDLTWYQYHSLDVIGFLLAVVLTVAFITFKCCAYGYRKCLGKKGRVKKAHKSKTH
The experiment in a line: Activity of human UGT1A4 expressed in HEK293 cells assessed as enzyme-mediated ketoprofen acyl-beta-D-glucuronide formation at 1 mM measured at 24 hrs by LC-MS/MS analysis. In kind it is ADME, cell-based. As to conditions: hek293, 24 h, 1000 µM. In outline:
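HEK293 stably expressing human UGT1A4, 2 x 10^5 cells/well in DMEM with 0.5% FBS, drug exposure 6–24 h, DMSO ≤0.1% final. Acyl glucuronide in cell fraction and medium measured by LC-MS/MS after methanol/acetic acid (100:1) precipitation and centrifugation. Triplicate determinations.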

Data set [5] deals with HEK293. Nature of the data set: Cytotoxicity against HEK293 cells expressing UGT1A4 assessed as decrease in cell viability at 1 mM by MTT assay. In kind it is ADME, cell-based. As to conditions: human, hek293, 1000 µM; TDE = time-dependent effect. (In general: Formazan colour is commonly taken as a measure of viable cells.)
In data set [6] the test system is HEK293. Nature of the data set: Genotoxicity in HEK293 cells expressing UGT1A3 assessed as DNA strand breaks at 1 mM after 24 hrs by comet assay. Type of data set: toxicity, cell-based. As to conditions: human, hek293, 24 h, 1000 µM. An outline of the steps: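 Alkaline comet assay: HEK/UGT1A3 cells seeded 24 h before, treated 24 h in DMEM with 0.5% FBS (vehicle 0.1% DMSO; MMS 0.1 mM positive control). Cells embedded in LMP agarose, lysed 1 h at 4°C at pH 10, unwound 30 min in NaOH/EDTA, electrophoresed 300 mA 20 min, ethidium-stained; tail moment scored on 150-180 comets over >3 experiments, median (IQR).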

For data set [7], the system named is HEK293. The experiment in a line: Cytotoxicity against HEK293 cells expressing UGT1A3 assessed as decrease in cell viability at 1 mM by MTT assay. In kind it is ADME, cell-based. As to conditions: human, hek293, 1000 µM; TDE = time-dependent effect.
For data set [8], the system named is HEK293. Nature of the data set: Cytotoxicity against mock transfected HEK293 cells assessed as decrease in cell viability by measuring intracellular ATP content at 1 mM by CellTiter-Glo luminescent assay. In kind it is cell-based. As to conditions: human, hek293, 1000 µM; TDE = time-dependent effect. An outline of the steps:
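Mock-transfected HEK293 cells seeded at 2 x 10^4 cells/well in DMEM with 0.5% FBS, drug added at once and incubated 6, 12 or 24 h. Viability read either by WST-8 (CCK-8) formazan absorbance at 450 nm or by intracellular ATP luminescence (CellTiter-Glo), as percent of control cells; mean ± SD of triplicates. Final DMSO ≤0.1%.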

For data set [9], the system named is HEK293. The experiment in a line: Cytotoxicity against HEK293 cells expressing UGT1A4 assessed as decrease in cell viability by measuring intracellular ATP content at 1 mM by CellTiter-Glo luminescent assay. In kind it is ADME, cell-based. The note with it: human, hek293, 1000 µM; TDE = time-dependent effect. An outline of the steps: as §1
Data set [10] concerns the target T2, UDP-glucuronosyltransferase 1A3 (Homo sapiens, UniProt P35503).
T2 sequence (P35503 whole entry): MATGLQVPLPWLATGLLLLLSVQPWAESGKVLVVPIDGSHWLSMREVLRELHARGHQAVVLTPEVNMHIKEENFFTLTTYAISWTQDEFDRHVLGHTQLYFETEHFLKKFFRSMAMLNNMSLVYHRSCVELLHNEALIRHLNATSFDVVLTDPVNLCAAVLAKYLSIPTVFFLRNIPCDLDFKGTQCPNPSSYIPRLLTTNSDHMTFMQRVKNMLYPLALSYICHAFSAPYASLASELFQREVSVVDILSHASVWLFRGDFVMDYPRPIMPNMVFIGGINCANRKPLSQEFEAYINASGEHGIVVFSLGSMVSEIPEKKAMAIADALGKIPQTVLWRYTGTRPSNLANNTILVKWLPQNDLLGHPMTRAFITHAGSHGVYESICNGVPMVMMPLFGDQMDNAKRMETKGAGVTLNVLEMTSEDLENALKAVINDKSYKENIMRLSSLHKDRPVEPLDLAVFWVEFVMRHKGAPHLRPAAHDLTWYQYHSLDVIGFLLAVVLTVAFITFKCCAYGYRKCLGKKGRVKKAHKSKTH
Nature of the data set: Activity of human UGT1A3 expressed in HEK293 cells assessed as enzyme-mediated ketoprofen acyl-beta-D-glucuronide formation at 1 mM measured at 24 hrs by LC-MS/MS analysis. In kind it is ADME, cell-based. As to conditions: hek293, 24 h, 1000 µM. In outline:
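HEK293 stably expressing human UGT1A3 (G418-selected), 2 x 10^5 cells/well in 1 mL DMEM with 0.5% FBS, exposed immediately to drug for 6, 12 or 24 h; DMSO ≤0.1% final. Cells and medium separated by centrifugation, cell fraction resuspended in PBS; aliquots mixed 1:1 with methanol/acetic acid (100:1), spun, supernatant analysed by LC-MS/MS. Triplicate determinations, mean ± SD.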

The subject of data set [11] is HEK293. The experiment in a line: Cytotoxicity against mock transfected HEK293 cells assessed as decrease in cell viability at 1 mM by MTT assay. Type of data set: cell-based. As to conditions: human, hek293, 1000 µM; TDE = time-dependent effect.

For the compound `CC(C(=O)O)c1cccc(C(=O)c2ccccc2)c1` (stereo unspecified) [KETOPROFEN], the Activity is recorded as less than 5.4% in [1]; “tde” in data set [2]; “Non-toxic” in data set [3]; “tde” in [5]; “Non-toxic” in data set [6]; “tde” in data set [7]. Further, the Activity entry in data set [8], in data set [9] and in data set [11] was “tde” throughout. Also, the Drug metabolism entry in data set [4] is “metabolite_not_detected”; in [10], “metabolite_detected”.
